22 molecules from ChEMBL document CHEMBL1124632 (J Med Chem, 1989) can be followed below.

pKi: −log10 of the molar value. A value given as a limit tells only on which side of the number the result lay.

T1 sequence (P28564 whole entry): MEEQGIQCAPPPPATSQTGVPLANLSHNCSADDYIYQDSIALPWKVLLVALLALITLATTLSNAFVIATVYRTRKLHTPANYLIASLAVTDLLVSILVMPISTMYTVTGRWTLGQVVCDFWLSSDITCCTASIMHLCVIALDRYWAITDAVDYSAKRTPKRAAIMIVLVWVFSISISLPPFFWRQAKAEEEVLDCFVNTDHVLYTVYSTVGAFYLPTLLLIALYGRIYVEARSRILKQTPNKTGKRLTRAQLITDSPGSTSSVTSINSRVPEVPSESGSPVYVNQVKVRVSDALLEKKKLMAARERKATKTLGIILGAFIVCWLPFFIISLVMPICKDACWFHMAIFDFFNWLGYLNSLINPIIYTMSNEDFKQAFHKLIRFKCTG

For one test, the target named is Adrenergic receptor beta (Rattus norvegicus, UniProt P18090+P10608+P26255). Description: Inhibitory activity against beta adrenergic receptor of rat frontal cortex homogenate using (1.0 nM) [3H]- dihydroalprenolol. It is filed as tissue-based.
As a reminder, the Ki is a measure of affinity in units of concentration, obtained from inhibition or displacement. Higher therefore signals weaker binding. For `CCCCN(CCCC)CCCOc1cccc2ccccc12`, the Ki stood at 8300 nM.

For the molecule `CCCN(C)CCOc1cccc2ccccc12`, the Ki turned out to be 5300 nM.

In turn, `CN(C)CCCOc1cccc2ccccc12` gave a Ki of 2400 nM.

`CCCCN(CC)CCOc1cccc2ccccc12` yielded a Ki of 5000 nM.

`CN(C)CCOc1cccc2ccccc12` yielded a Ki of 4500 nM.

In the case of `CCCCN(CCCC)CCOc1cccc2ccccc12`, the Ki was greater than 10000 nM.

A further test addresses T1, 5-hydroxytryptamine receptor 1B (Rattus norvegicus, UniProt P28564). Description: (§1) Inhibitory activity against 5-hydroxytryptamine 1B receptor of rat striatal membrane homogenate using [3H]5-HT as the radioligand. Summed up: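 Competition binding on washed rat striatal membrane homogenate (8 mg) with 2.0 nM [³H]5-HT. 10⁻⁷ M 8-OH-DPAT and mesulergine block 5-HT1A and 5-HT1C sites; 10⁻⁶ M 5-HT defines nonspecific binding. Buffer: 50 mM Tris HCl, EDTA, MgSO₄, 10 μM pargyline, 0.1% ascorbate. Eleven concentrations, at least triplicate. 37 °C for 30 min, then glass-fiber filtration. Ki given.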
The pKi is the Ki on a negative log10 scale, so that one unit is a factor of ten. As for `CN(C)CCCCc1ccccc1`, the pKi was less than 5.00.

Molecule `CCCN(CCC)CC(O)COc1cccc2ccccc12` (centres undefined) gave a pKi of 5.10.

The target in another test is T2, 5-hydroxytryptamine receptor 1A (Rattus norvegicus, UniProt P19327).
T2 sequence (P19327 whole entry): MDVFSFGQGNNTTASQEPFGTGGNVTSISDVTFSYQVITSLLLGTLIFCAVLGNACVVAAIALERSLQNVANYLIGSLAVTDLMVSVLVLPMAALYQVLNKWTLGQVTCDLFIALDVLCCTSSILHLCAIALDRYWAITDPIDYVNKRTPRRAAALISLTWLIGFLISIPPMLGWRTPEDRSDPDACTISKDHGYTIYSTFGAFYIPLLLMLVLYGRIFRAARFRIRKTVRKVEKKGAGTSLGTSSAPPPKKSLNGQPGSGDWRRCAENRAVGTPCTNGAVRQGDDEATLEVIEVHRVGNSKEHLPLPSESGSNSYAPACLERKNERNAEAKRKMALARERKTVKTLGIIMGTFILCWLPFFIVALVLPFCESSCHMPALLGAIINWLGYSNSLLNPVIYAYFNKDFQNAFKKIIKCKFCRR
The test is described as follows: (§2) Inhibitory activity against 5-hydroxytryptamine 1A receptor of rat hippocampal tissue using [3H]OH-DPAT as radioligand. It is filed as tissue-based, Hippocampus. Summed up: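 Rat hippocampal membranes (4 mg wet weight), washed and preincubated 15 min at 37 °C, in 50 mM Tris HCl with 0.5 mM Na₂EDTA, 10 mM MgSO₄, 10 μM pargyline and 0.1% ascorbate. 0.1 nM [³H]8-OH-DPAT, 1 μM 8-OH-DPAT for nonspecific binding. Eleven competitor concentrations, at least triplicate. Incubated 30 min at 37 °C, then filtered over glass fiber. Ki reported.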
For `CN(C)Cc1cccc2ccccc12`, the pKi was 5.47.

Regarding `CCCCN(CC)CCC(=O)c1cccc2ccccc12`, the pKi is 5.45.

Take `CCCCN(CC)CCCc1cccc2ccccc12`: the pKi was 6.52.

Turning to `CN(C)CCCCc1ccccc1`, the pKi is 5.30.

On to `CCCCN(CC)CCCC1CCCc2ccccc21` (centres undefined), for which the pKi was 6.27.

The molecule `CCCN(CCC)CC(O)COc1cccc2ccccc12` (centres undefined) showed a pKi of 5.88.

The target in a further test is T2, 5-hydroxytryptamine receptor 1A. The description is as §2.
With `CN(C)CCCOc1ccccc1O`, the pKi is 5.31.

`CCCN(CCC)CCCOc1ccccc1` had a pKi of 5.56.

The molecule `CN(C)CCCNc1ccccc1` gave a pKi of less than 4.60.

In the case of `CCCCN(CCCC)CCCOc1cccc2ccccc12`, the pKi is 6.65.

Take `CN(C)CCCCOc1cccc2ccccc12`: the pKi was 6.40.

For `CCCN(C)CCOc1cccc2ccccc12`, the pKi is 7.35.

For the molecule `CN(C)CCCOc1cccc2ccccc12`, the pKi is 6.46.

Molecule `CCCCN(CC)CCOc1cccc2ccccc12` showed a pKi of 7.41.

As to `CN(C)CCCOc1ccccc1`, the pKi is 5.31.

In the case of `NCCOc1cccc2ccccc12`, the pKi was 7.22.

Consider `CN(C)CCOc1cccc2ccccc12`, for which the pKi was 7.10.

Consider `CCCCN(CCCC)CCOc1cccc2ccccc12`, for which the pKi is 6.82.

`COc1ccccc1OCCCN(C)C` gave a pKi of 5.52.

`CCCN(CCC)CCCOc1cccc2ccccc12`: the pKi was 6.35.

Molecule `CNCCCOc1ccccc1` had a pKi of 5.48.

In turn, `CN(CCOc1cccc2ccccc12)Cc1ccccc1` had a pKi of 7.02.

Another test concerns the target T1, 5-hydroxytryptamine receptor 1B. Described as §1.
`CN(C)CCCOc1ccccc1O`: the pKi is less than 5.00.

For the molecule `CCCN(CCC)CCCOc1ccccc1`, the pKi was less than 5.00.

Take `CN(C)CCCNc1ccccc1`: the pKi is less than 5.00.

In the case of `CCCCN(CCCC)CCCOc1cccc2ccccc12`, the pKi was 5.25.

In turn, `CN(C)CCCCOc1cccc2ccccc12` gave a pKi of 6.00.

Regarding `CCCN(C)CCOc1cccc2ccccc12`, the pKi is 5.74.

On to `CN(C)CCCOc1cccc2ccccc12`, for which the pKi is 6.00.

On to `CCCCN(CC)CCOc1cccc2ccccc12`, for which the pKi is 5.96.

Regarding `CN(C)CCCOc1ccccc1`, the pKi was less than 5.00.

In the case of `CN(C)CCOc1cccc2ccccc12`, the pKi is 5.82.

With `CCCCN(CCCC)CCOc1cccc2ccccc12`, the pKi was 5.05.

Regarding `COc1ccccc1OCCCN(C)C`, the pKi is less than 5.00.

With `CCCN(CCC)CCCOc1cccc2ccccc12`, the pKi was 5.21.

`CNCCCOc1ccccc1` showed a pKi of 5.51.
